Test results published in ChEMBL document CHEMBL5303300, “EUbOPEN Chemogenomics Library - Multiplex” (2023).
“And” between values parts separate entries of the source, which are not always exact repeats. Equal values may be shown once.

Key:
HEK-293T = assay: Multiplex assay against HEK293T; format: toxicity, cell-based; conditions: human, number of replicates 2
Method in brief: (§1)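 Tubulin, mitochondrial-mass and membrane-permeability phenotypes are per cents of healthy-nucleus cells. Cells were gated by CellPathfinder machine learning into Hoechst high-intensity objects or normal cells, normal cells into healthy, pyknosed or fragmented nuclei, and pyknosed cells into mitotic or apoptotic. Before that, live cells stained at seeding with Hoechst33342, BioTracker Green Microtubule Cytoskeleton Dye, MitoTracker Red and Annexin V Alexa Fluor 680 were imaged on a CQ1 microscope at 37°C and 5% CO2 after compound addition.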

Fibroblast = assay: Multiplex assay against human fibroblast; format: toxicity, cell-based; conditions: number of replicates 2; method in brief: as §1
[1] = 12 h, 1 µM, compound concentration 1 uM
[2] = 12 h, 10 µM, compound concentration 10 uM
[3] = 24 h, 1 µM, compound concentration 1 uM
[4] = 24 h, 10 µM, compound concentration 10 uM
[5] = 48 h, 1 µM, compound concentration 1 uM
[6] = 48 h, 10 µM, compound concentration 10 uM

O=C(Nc1ccc(Cl)c(-c2ccccn2)c1)c1cccc(COc2ccc(Br)cc2CNCCO)c1.O=CO
Population Apoptotic (%) (HEK-293T; [1]): 56% and 52% | Population Fragmented Nuclei (%) (HEK-293T; [1]): 4% and 3% | Population Healthy Nuclei (%) (HEK-293T; [1]): 76% and 80% | Population Hoechst High Intensity Objects (%) (HEK-293T; [1]): 8% and 10% | Population Membrane Permeable-Phenotype (%) (HEK-293T; [1]): 6% and 5% | Population Mitochondria Different-Phenotype (%) (HEK-293T; [1]): 37% and 35% | Population Mitotic Cells (%) (HEK-293T; [1]): 43% and 47% | Population Normal (%) (HEK-293T; [1]): 91% and 89% | Population Pyknosed Nuclei (%) (HEK-293T; [1]): 18% and 15% | Population Tubulin-Different-Phenotype (%) (HEK-293T; [1]): 92% and 94% | Total Cell Count (HEK-293T; [1]): 417 and 613 | Population Apoptotic (%) (HEK-293T; [2]): 85% and 73% | Population Fragmented Nuclei (%) (HEK-293T; [2]): 0% and 7% | Population Healthy Nuclei (%) (HEK-293T; [2]): 79% and 71% | Population Hoechst High Intensity Objects (%) (HEK-293T; [2]): 11% and 13% | Population Membrane Permeable-Phenotype (%) (HEK-293T; [2]): 1% | Population Mitochondria Different-Phenotype (%) (HEK-293T; [2]): 91% and 83% | Population Mitotic Cells (%) (HEK-293T; [2]): 14% and 26% | Population Normal (%) (HEK-293T; [2]): 88% and 86% | Population Pyknosed Nuclei (%) (HEK-293T; [2]): 19% and 21% | Population Tubulin-Different-Phenotype (%) (HEK-293T; [2]): 81% and 95% | Total Cell Count (HEK-293T; [2]): 238 and 269 | Population Apoptotic (%) (HEK-293T; [3]): 48% and 54% | Population Fragmented Nuclei (%) (HEK-293T; [3]): 4% and 6% | Population Healthy Nuclei (%) (HEK-293T; [3]): 85% and 82% | Population Hoechst High Intensity Objects (%) (HEK-293T; [3]): 6% and 10% | Population Membrane Permeable-Phenotype (%) (HEK-293T; [3]): 6% | Population Mitochondria Different-Phenotype (%) (HEK-293T; [3]): 29% and 19% | Population Mitotic Cells (%) (HEK-293T; [3]): 51% and 45% | Population Normal (%) (HEK-293T; [3]): 93% and 89% | Population Pyknosed Nuclei (%) (HEK-293T; [3]): 9% and 11% | Population Tubulin-Different-Phenotype (%) (HEK-293T; [3]): 88% and 86% | Total Cell Count (HEK-293T; [3]): 566 and 806 | Population Apoptotic (%) (HEK-293T; [4]): 82% and 80% | Population Fragmented Nuclei (%) (HEK-293T; [4]): 4% | Population Healthy Nuclei (%) (HEK-293T; [4]): 75% and 72% | Population Hoechst High Intensity Objects (%) (HEK-293T; [4]): 16% and 15% | Population Membrane Permeable-Phenotype (%) (HEK-293T; [4]): 1% and 2% | Population Mitochondria Different-Phenotype (%) (HEK-293T; [4]): 95% and 89% | Population Mitotic Cells (%) (HEK-293T; [4]): 17% and 19% | Population Normal (%) (HEK-293T; [4]): 83% and 84% | Population Pyknosed Nuclei (%) (HEK-293T; [4]): 19% and 23% | Population Tubulin-Different-Phenotype (%) (HEK-293T; [4]): 74% and 91% | Total Cell Count (HEK-293T; [4]): 248 and 263 | Population Apoptotic (%) (HEK-293T; [5]): 48% and 34% | Population Fragmented Nuclei (%) (HEK-293T; [5]): 7% and 9% | Population Healthy Nuclei (%) (HEK-293T; [5]): 87% and 85% | Population Hoechst High Intensity Objects (%) (HEK-293T; [5]): 8% and 10% | Population Membrane Permeable-Phenotype (%) (HEK-293T; [5]): 9% and 8% | Population Mitochondria Different-Phenotype (%) (HEK-293T; [5]): 8% and 5% | Population Mitotic Cells (%) (HEK-293T; [5]): 51% and 65% | Population Normal (%) (HEK-293T; [5]): 91% and 89% | Population Pyknosed Nuclei (%) (HEK-293T; [5]): 4% | Population Tubulin-Different-Phenotype (%) (HEK-293T; [5]): 61% and 66% | Total Cell Count (HEK-293T; [5]): 894 and 1474 | Population Apoptotic (%) (HEK-293T; [6]): 79% and 78% | Population Fragmented Nuclei (%) (HEK-293T; [6]): 3% and 1% | Population Healthy Nuclei (%) (HEK-293T; [6]): 71% and 68% | Population Hoechst High Intensity Objects (%) (HEK-293T; [6]): 19% and 12% | Population Membrane Permeable-Phenotype (%) (HEK-293T; [6]): 4% and 1% | Population Mitochondria Different-Phenotype (%) (HEK-293T; [6]): 82% and 86% | Population Mitotic Cells (%) (HEK-293T; [6]): 20% and 21% | Population Normal (%) (HEK-293T; [6]): 80% and 87% | Population Pyknosed Nuclei (%) (HEK-293T; [6]): 24% and 29% | Population Tubulin-Different-Phenotype (%) (HEK-293T; [6]): 84% and 89% | Total Cell Count (HEK-293T; [6]): 339 and 305 | Population Apoptotic (%) (Fibroblast; [1]): 41% and 58% | Population Fragmented Nuclei (%) (Fibroblast; [1]): 4% and 14% | Population Healthy Nuclei (%) (Fibroblast; [1]): 72% and 56% | Population Hoechst High Intensity Objects (%) (Fibroblast; [1]): 0% and 1% | Population Membrane Permeable-Phenotype (%) (Fibroblast; [1]): 10% and 13% | Population Mitochondria Different-Phenotype (%) (Fibroblast; [1]): 1% and 6% | Population Mitotic Cells (%) (Fibroblast; [1]): 58% and 41% | Population Normal (%) (Fibroblast; [1]): 100% and 98% | Population Pyknosed Nuclei (%) (Fibroblast; [1]): 23% and 28% | Population Tubulin-Different-Phenotype (%) (Fibroblast; [1]): 71% and 68% | Total Cell Count (Fibroblast; [1]): 208 and 161 | Population Apoptotic (%) (Fibroblast; [2]): 46% and 42% | Population Fragmented Nuclei (%) (Fibroblast; [2]): 15% and 17% | Population Healthy Nuclei (%) (Fibroblast; [2]): 58% | Population Hoechst High Intensity Objects (%) (Fibroblast; [2]): 0% | Population Membrane Permeable-Phenotype (%) (Fibroblast; [2]): 21% and 16% | Population Mitochondria Different-Phenotype (%) (Fibroblast; [2]): 6% and 14% | Population Mitotic Cells (%) (Fibroblast; [2]): 53% and 57% | Population Normal (%) (Fibroblast; [2]): 100% and 99% | Population Pyknosed Nuclei (%) (Fibroblast; [2]): 25% and 24% | Population Tubulin-Different-Phenotype (%) (Fibroblast; [2]): 83% and 85% | Total Cell Count (Fibroblast; [2]): 318 and 361 | Population Apoptotic (%) (Fibroblast; [3]): 55% and 63% | Population Fragmented Nuclei (%) (Fibroblast; [3]): 9% and 11% | Population Healthy Nuclei (%) (Fibroblast; [3]): 69% and 58% | Population Hoechst High Intensity Objects (%) (Fibroblast; [3]): 0%
